Reference: ChEMBL document CHEMBL5104176 (J Med Chem, 2022)
Active and inactive are the calls of the source. The calls are words filed in the database; no cut-off is given here.

Columns and labels:
[1] = Selectivity ratio of Ki for displacement of [3H]N-methylspiperone from human D2L receptor expressed in HEK293T cell membrane to Ki for displacement of [3H]N-methylspiperone from human D4.4 receptor expressed in HEK293T cell membrane
[2] = Selectivity ratio of Ki for displacement of [3H]N-methylspiperone from human D3R expressed in HEK293T cell membrane to Ki for displacement of [3H]N-methylspiperone from human D4.4 receptor expressed in HEK293T cell membrane
D(2) dopamine receptor = D(2) dopamine receptor (Homo sapiens, UniProt P14416); assay: Displacement of [3H]N-methylspiperone from human D2L receptor expressed in HEK293T cell membrane incubated for 1 hr by MicroBeta scintillation counting method; format: cell membranes
How it was run: (§1)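 Membranes from stably transfected HEK293 cells (hD2L, hD3 or hD4.4), 20 μg (D2, D3) or 30 μg (D4) protein/well. Incubated 1 h at room temperature in EBSS binding buffer, pH 7.4, with 0.4 nM [3H]N-methylspiperone and 10 half-log dilutions in triplicate. 10 μM (+)-butaclamol defines nonspecific binding. GF filtration, scintillation counting.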

D(4) dopamine receptor [3] = target: T1, D(4) dopamine receptor (Homo sapiens, UniProt P21917); assay: Displacement of [3H]N-methylspiperone from human D4.4 receptor expressed in HEK293T cell membrane incubated for 1 hr by MicroBeta scintillation counting method; format: cell membranes
T1 sequence (P21917 whole entry): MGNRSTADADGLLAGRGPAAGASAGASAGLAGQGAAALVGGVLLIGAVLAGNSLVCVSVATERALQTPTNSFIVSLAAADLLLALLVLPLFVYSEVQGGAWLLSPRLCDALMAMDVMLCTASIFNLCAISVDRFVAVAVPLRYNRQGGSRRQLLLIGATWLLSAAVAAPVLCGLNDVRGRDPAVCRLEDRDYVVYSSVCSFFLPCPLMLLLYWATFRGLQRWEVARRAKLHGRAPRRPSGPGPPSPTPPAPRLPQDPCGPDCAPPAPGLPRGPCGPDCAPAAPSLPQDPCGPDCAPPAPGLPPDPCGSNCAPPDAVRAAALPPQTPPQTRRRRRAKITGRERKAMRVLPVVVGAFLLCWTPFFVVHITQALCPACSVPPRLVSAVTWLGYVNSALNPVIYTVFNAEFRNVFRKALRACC

D(3) dopamine receptor = D(3) dopamine receptor (Homo sapiens, UniProt P35462); assay: Displacement of [3H]N-methylspiperone from human D3R receptor expressed in HEK293T cell membrane incubated for 1 hr by MicroBeta scintillation counting method; format: cell membranes
How it was run: as §1, with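 “counting. Ki by Cheng–Prusoff from ≥3 experiments; selectivity is the Ki ratio.” for “counting.”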

D(4) dopamine receptor [4] = target: T1, D(4) dopamine receptor; assay: Displacement of [3H]7-OH-DPAT from human D4.4 receptor expressed in HEK293T cell membrane incubated for 1.5 hrs by MicroBeta scintillation counting method; format: cell membranes
How it was run: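 Fresh membranes from HEK293 cells stably expressing hD4.4 (about 50–60 μg protein/well) in 50 mM Tris, 10 mM MgCl2, 1 mM EDTA, pH 7.4. Radioligand was 3 nM final; incubation 1.5 h at room temperature. Nonspecific binding was set with 10 μM (+)-butaclamol; DMSO was 3% final. Ten half-log dilutions were run in triplicate, then filtered. Ki came from IC50 by Cheng–Prusoff, from at least three independent experiments.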

U-251 [5] = assay: Cytotoxicity against human U-251 cells assessed as reduction in cell viability at 10 uM incubated for 24 hrs by MTS assay; format: functional, cell-based
How it was run: (§2)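 Cells seeded at 5,000/well and grown to 80% confluence: T98 and U251 in EMEM with 10% serum; GSC#83 as spheres in serum-free DMEM/F12 with EGF and bFGF. Treated 24 h at 5–50 μM in DMSO, with a DMSO vehicle control. MTS reagent added and formazan absorbance read at 490 nm. n = 6; two-way ANOVA.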

GSC#83 [6] = assay: Cytotoxicity against human GSC#83 cells assessed as reduction in cell viability at 5 to 50 uM incubated for 24 hrs by MTS assay; format: functional, cell-based; details: dose 5-50 µM
How it was run: as §2

T98G [7] = assay: Cytotoxicity against human T98G cells assessed as reduction in cell viability at 5 to 50 uM incubated for 24 hrs by MTS assay; format: functional, cell-based; details: dose 5-50 µM
How it was run: as §2

U-251 [8] = assay: Cytotoxicity against human U-251 cells assessed as reduction in cell viability at 5 to 50 uM incubated for 24 hrs by MTS assay; format: functional, cell-based; details: dose 5-50 µM
How it was run: as §2

T98G [9] = assay: Cytotoxicity against human T98G cells assessed as reduction in cell viability at 10 uM incubated for 24 hrs by MTS assay; format: functional, cell-based
How it was run: as §2

GSC#83 [10] = assay: Cytotoxicity against human GSC#83 cells assessed as reduction in cell viability at 10 uM incubated for 24 hrs by MTS assay; format: functional, cell-based
How it was run: as §2

[11] = target: T2, D(4) dopamine receptor (Homo sapiens) (UniProt P21917); assay: Agonist activity at D4R (unknown origin) expressed in human HEK293T cells assessed as Gi protein activation measured after 2.5 mins by BRET assay relative to control; format: functional, cell-based
T2 sequence (whole entry): T1 sequence (P21917 whole entry)
How it was run: (§3)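 Transiently transfected HEK293T cells (15 μg plasmid cDNA, polyethyleneimine, 6 h, assayed after 48 h). Gαi1 or GαoA fused to RLuc8 and Gγ2 to mVenus for G protein activation; D4 receptor fused to RLuc8 and β-arrestin to mVenus for recruitment. About 2×10^5 cells/well in PBS with 0.1% glucose and 200 μM Na bisulfite. Coelenterazine H 5 μM. Read 530/485 nm; RLuc8-only background subtracted.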

[12] = target: T2, D(4) dopamine receptor (Homo sapiens); assay: Agonist activity at D4R (unknown origin) expressed in human HEK293T cells assessed as G0 protein activation measured after 2.5 mins by BRET assay relative to control; format: functional, cell-based
How it was run: as §3

[13] = target: T2, D(4) dopamine receptor (Homo sapiens); assay: Agonist activity at D4R (unknown origin) expressed in human HEK293T cells assessed as beta arrestin-2 recruitment measured after 2.5 mins by BRET assay relative to control; format: functional, cell-based
How it was run: as §3

D(4) dopamine receptor [14] = target: T1, D(4) dopamine receptor; assay: Antagonist activity at D4R (unknown origin) expressed in human HEK293T cells assessed as inhibition of dopamine-induced Gi protein activation pretreated for 10 mins followed by dopamine addition and measured after 2.5 mins by BRET assay; format: functional, cell-based
D(4) dopamine receptor [15] = target: T1, D(4) dopamine receptor; assay: Antagonist activity at D4R (unknown origin) expressed in human HEK293T cells assessed as inhibition of dopamine-induced beta arrestin-2 recruitment pretreated for 10 mins followed by dopamine addition and measured after 2.5 mins by BRET assay; format: functional, cell-based
D(4) dopamine receptor [16] = target: T1, D(4) dopamine receptor; assay: Antagonist activity at D4R (unknown origin) expressed in human HEK293T cells assessed as inhibition of dopamine-induced G0 protein activation pretreated for 10 mins followed by dopamine addition and measured after 2.5 mins by BRET assay; format: functional, cell-based

D(2) dopamine receptor, sequence (P14416 whole entry): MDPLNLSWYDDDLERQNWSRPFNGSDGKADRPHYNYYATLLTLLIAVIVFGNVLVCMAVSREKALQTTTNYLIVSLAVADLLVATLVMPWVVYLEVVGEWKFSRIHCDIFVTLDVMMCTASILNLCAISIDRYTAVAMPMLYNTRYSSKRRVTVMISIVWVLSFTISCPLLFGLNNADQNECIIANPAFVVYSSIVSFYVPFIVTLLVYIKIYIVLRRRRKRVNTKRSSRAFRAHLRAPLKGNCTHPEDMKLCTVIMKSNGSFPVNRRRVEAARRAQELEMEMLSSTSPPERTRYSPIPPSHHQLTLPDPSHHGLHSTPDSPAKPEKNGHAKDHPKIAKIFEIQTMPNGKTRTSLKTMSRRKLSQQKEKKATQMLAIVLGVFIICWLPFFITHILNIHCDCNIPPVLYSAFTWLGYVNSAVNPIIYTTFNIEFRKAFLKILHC
D(3) dopamine receptor, sequence (P35462 whole entry): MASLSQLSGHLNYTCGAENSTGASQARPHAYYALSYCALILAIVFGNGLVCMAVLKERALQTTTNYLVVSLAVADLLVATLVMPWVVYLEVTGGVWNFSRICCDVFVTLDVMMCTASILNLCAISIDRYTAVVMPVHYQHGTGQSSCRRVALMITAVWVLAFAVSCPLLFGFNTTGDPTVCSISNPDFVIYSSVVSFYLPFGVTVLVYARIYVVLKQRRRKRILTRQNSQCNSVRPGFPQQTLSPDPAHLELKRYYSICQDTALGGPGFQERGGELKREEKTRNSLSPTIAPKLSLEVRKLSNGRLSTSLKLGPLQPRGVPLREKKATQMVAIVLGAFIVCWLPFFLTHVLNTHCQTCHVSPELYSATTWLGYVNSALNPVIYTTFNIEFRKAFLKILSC

Row | SMILES | Ki (D(2) dopamine receptor) | Ki (D(4) dopamine receptor [3]) | Ki (D(3) dopamine receptor) | Ratio Ki [1] | Ratio Ki [2] | other results
1 | O=C1CCc2ccccc2N1CCCN1CCN(c2ccc(Cl)cc2Cl)CC1 | 550 nM | 0.676 nM | 501 nM | 827 | 744 | –
2 | c1ccc(N2CCN(CCCN3CCCc4ccccc43)CC2)cc1 | 708 nM | 2.63 nM | 562 nM | 269 | 214 | –
3 | O=C1CCc2ccccc2N1CCCCCN1CCN(c2ccccc2)CC1 | 282 nM | 23.4 nM | 195 nM | 12 | 8 | –
4 | O=C1CCc2ccccc2N1CCCN1CCN(c2cccc(Cl)c2Cl)CC1 | – | 0.692 nM | 21.4 nM | – | – | –
5 | COc1ccccc1N1CCN(CCCN2C(=O)CCc3ccccc32)CC1 | 81.3 nM | 0.617 nM | 100 nM | 132 | 162 | –
6 | Fc1ccc(N2CCN(CCC3OCCc4ccccc43)CC2)cc1 (centres undefined) | – | – | – | – | – | Activity (U-251 [5]): Active; Activity (GSC#83 [6]): Active; Activity (T98G [7]): Active; Activity (U-251 [8]): Active; Activity (T98G [9]): Active; Activity (GSC#83 [10]): Active
7 | O=C1CCc2ccccc2N1CCCN1CCN(c2ccc(Cl)c(Cl)c2)CC1 | 955 nM | 0.871 nM | 631 nM | 1100 | 725 | –
8 | Cc1ccccc1N1CCN(CCCN2C(=O)CCc3ccccc32)CC1 | 398 nM | 1.35 nM | 275 nM | 295 | 204 | –
9 | O=C1CCc2ccccc2N1CCCN1CCN(c2ccccc2)CC1 | – | – | – | 380 | 457 | –
10 | NCCc1ccc(O)c(O)c1 | – | – | – | – | – | Emax ([11]; filed as agonist): 100%; Emax ([12]; filed as agonist): 100%; Emax ([13]; filed as agonist): 100%
11 | c1ccc(N2CCN(CCCn3ccc4ccccc43)CC2)cc1 | 724 nM | 1.91 nM | 490 nM | 380 | 257 | –
12 | N#Cc1ccccc1N1CCN(CCCN2C(=O)CCc3ccccc32)CC1 | 355 nM | 1.07 nM | 339 nM | 331 | 316 | –
13 | Cc1cccc(N2CCN(CCCN3C(=O)CCc4ccccc43)CC2)c1 | 1450 nM | 1.78 nM | 794 nM | 813 | 447 | –
14 | O=C1CCc2ccccc2N1CCCN1CCN(c2cccc(Cl)c2)CC1 | 759 nM | 1.05 nM | 282 nM | 724 | 269 | Ki (D(4) dopamine receptor [4]): 0.776 nM
15 | CCCCC1CCN(CCCN2C(=O)CCc3ccccc32)CC1 | – | – | – | 691 | 631 | –
16 | c1ccc(N2CCN(CCCc3nc4ccccc4s3)CC2)cc1 | 1780 nM | 10.2 nM | 692 nM | 174 | 68 | –
17 | Cn1nnc2c(C(N)=O)ncn2c1=O | – | – | – | – | – | Activity (U-251 [5]): Active; Activity (GSC#83 [6]): Active; Activity (T98G [7]): Active; Activity (U-251 [8]): Active; Activity (T98G [9]): Active; Activity (GSC#83 [10]): Active
18 | COc1cccc(N2CCN(CCCN3C(=O)CCc4ccccc43)CC2)c1 | 3090 nM | 4.17 nM | 1550 nM | 741 | 372 | –
19 | O=C1CCc2ccccc2N1CCCCN1CCN(c2ccccc2)CC1 | 1120 nM | 4.27 nM | 81.3 nM | 263 | 19 | –
20 | O=C1CCc2ccccc2N1CCCN1CCN(c2ncccn2)CC1 | 3980 nM | 4.47 nM | 2290 nM | 891 | 513 | –

Continued by falling Ki (D(4) dopamine receptor [3]), values first:

Row | Ki (D(2) dopamine receptor) | Ki (D(4) dopamine receptor [3]) | Ki (D(3) dopamine receptor) | SMILES | Ratio Ki [1] | Ratio Ki [2] | other results
21 | 12900 nM | 63.1 nM | 1070 nM | O=C1CCc2ccccc2N1CCN1CCN(c2ccccc2)CC1 | 204 | 17 | –
22 | 1700 nM | 37.2 nM | 813 nM | c1ccc(N2CCN(CCCc3nc4ccccc4o3)CC2)cc1 | 46 | 22 | –
23 | 6170 nM | 30.2 nM | 832 nM | c1ccc(N2CCN(CCCc3nc4ccccc4[nH]3)CC2)cc1 | 204 | 28 | –
24 | 12000 nM | 12.3 nM | 8910 nM | c1ccc(N2CCN(CCCn3cnc4ccccc43)CC2)cc1 | 977 | 719 | –
25 | 20900 nM | 6.92 nM | 8320 nM | COc1ccc(N2CCN(CCCN3C(=O)CCc4ccccc43)CC2)cc1 | 3020 | 1200 | IC50 (D(4) dopamine receptor [14]): 269 nM; Emax [11]: 0%; IC50 (D(4) dopamine receptor [15]): 389 nM; Emax [12]: 0%; Emax [13]: 0%; IC50 (D(4) dopamine receptor [16]): 107 nM
26 | 24000 nM | 6.61 nM | 11000 nM | O=C1CCc2ccccc2N1CCCN1CCN(c2ccc([N+](=O)[O-])cc2)CC1 | 3630 | 1660 | –
27 | 2510 nM | 3.55 nM | 1260 nM | O=C1CCc2ccccc2N1CCCN1CCN(c2cccc([N+](=O)[O-])c2)CC1 | 708 | 355 | –
28 | 138 nM | 0.603 nM | 60.3 nM | O=C1CCc2ccccc2N1CCCN1CCN(c2ccccc2Cl)CC1 | 229 | 100 | Ki (D(4) dopamine receptor [4]): 0.513 nM
29 | 132 nM | 0.407 nM | 129 nM | O=C1CCc2ccccc2N1CCCN1CCN(c2ccccc2[N+](=O)[O-])CC1 | 324 | 316 | –
